SMILES strings stand for the structures. Active and inactive are the calls of the source. The rule behind the calls is not given here. Bounds are passed on as bounds.

Assay [1] concerns Hs-578T. The assay is described as follows: Antiproliferative activity against human Hs578T cells after 3 to 7 days by SRB assay. The class given is functional, cell-based. The essentials:
(§1)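 Sulforhodamine B total-protein read-out on adherent cells maintained in RPMI with 10% FBS. Seeding was 900–4000 cells per well depending on line, with 24 h allowed for attachment. Six replicate wells per concentration, exposure for three cell doublings (3 to 7 days); DMSO final below 0.01%. Logistic sigmoidal fit by nonlinear least squares gave EC50, EMax and AUC; experiments repeated at least three times.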
(In general: In SRB staining, fixed cells bind dye roughly in proportion to their protein.)

For assay [2], the system named is MDA-MB-468. The assay is described as follows: Induction of senescence in human MDA-MB-468 cells assessed as increase in IL-8 mRNA expression level at EC80 concentration after 6 days by qRT-PCR analysis. The format is functional, cell-based. The essentials:
(§2)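 Cells treated 6 days at EC80 doses (derived from dose-response data) and analysed for SASP transcripts by qRT-PCR. Expression was normalised to cyclophilin B and expressed relative to vehicle-treated asynchronous cells. Bars are mean ± SEM (n = 2).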
(In qPCR the cycle at which signal appears reflects the starting amount.)

In assay [3] the test system is BT-549. The assay is described as follows: Induction of senescence in human BT549 cells at EC80 concentration after 3 to 6 days by DAPI staining based flow cytometry. The class given is functional. In outline: (§3)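 Compounds given at approximately EC80 (taken from the cell's own dose-response data) for 3 to 6 days depending on line. Floating and trypsinized adherent cells were pooled, washed 3–5 times in warm PBS, and stained with DAPI (1/10,000) in PBS with 4% FBS on ice. Flow cytometry counted 10 000 cells per gate: dead = DAPI+, senescent = SSC+ DAPI−. Duplicate experiments, mean ± SEM.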
For orientation: In flow cytometry, cells or beads pass a laser one at a time.

The test system of assay [4] is HEY. The assay is described as follows: Induction of senescence in human HEY cells assessed as increase in IL-8 mRNA expression level at EC80 concentration after 6 days by qRT-PCR analysis. The class given is functional, cell-based. The essentials:
as §2

Assay [5] concerns MDA-MB-468. The assay is described as follows: Induction of cell death in human MDA-MB-468 cells at EC80 concentration after 3 to 6 days by DAPI staining based flow cytometry. The class given is functional. The essentials: as §3
For assay [6], the system named is BT-549. The assay is described as follows: Antiproliferative activity against human BT549 cells after 3 to 7 days by SRB assay. The format is functional, cell-based. In outline:
as §1

The subject of a further assay is BT-20. The assay is described as follows: Antiproliferative activity against human BT20 cells after 3 to 7 days by SRB assay. The format is functional, cell-based. The essentials:
as §1

Another assay relates to MDA-MB-157. The assay is described as follows: Antiproliferative activity against human MDA-MB-157 cells after 3 to 7 days by SRB assay. The format is functional, cell-based. The essentials: as §1
Assay [7] concerns MDA-MB-468. The assay is described as follows: Induction of senescence in human MDA-MB-468 cells at EC80 concentration after 3 to 6 days by DAPI staining based flow cytometry. The format is functional. In outline: as §3
The next assay relates to HCC1143. The assay is described as follows: Antiproliferative activity against human HCC1143 cells after 3 to 7 days by SRB assay. The format is functional, cell-based. The essentials: as §1
The species named for the next assay is Bos taurus. The assay is described as follows: Induction of bovine brain tubulin alpha polymerization assessed as alpha tubulin expression by measuring pellet/supernatant and pellet fraction level at 3 uM after 1 hr by immunoblot method (reference value: 10.4%). In outline: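 Purified bovine brain tubulin incubated 30 min at 37 °C with 3 μM compound in MEM–glycerol buffer, 2 mM GTP, pH 6.9. Spun at 120000g, 37 °C, 1 h. Supernatant and SDS-solubilized pellet run on SDS-PAGE, α-tubulin quantified by Western blot, % polymerized calculated as P/(S + P).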

Assay [8] deals with HEY. The assay is described as follows: Induction of senescence in human HEY cells assessed as increase in PAI1 mRNA expression level at EC80 concentration after 6 days by qRT-PCR analysis. The format is functional, cell-based. In outline: as §2
The subject of assay [9] is MDA-MB-468. The assay is described as follows: Induction of senescence in human MDA-MB-468 cells assessed as increase in PAI1 mRNA expression level at EC80 concentration after 6 days by qRT-PCR analysis. The class given is functional, cell-based. In outline: as §2
In assay [10] the test system is HEY. The assay is described as follows: Induction of senescence in human HEY cells assessed as increase in CXCL1 mRNA expression level at EC80 concentration after 6 days by qRT-PCR analysis. The class given is functional, cell-based. In outline:
as §2

The subject of assay [11] is Hs-578T. The assay is described as follows: Induction of senescence in human Hs578T cells at EC80 concentration after 3 to 6 days by DAPI staining based flow cytometry. The format is functional. The essentials:
as §3

A further assay has as its system MCF7. The assay is described as follows: Antiproliferative activity against human MCF7 cells after 3 to 7 days by SRB assay. The class given is functional, cell-based. In outline: as §1
Assay [12] relates to MDA-MB-468. The assay is described as follows: Induction of senescence in human MDA-MB-468 cells assessed as increase in CXCL1 mRNA expression level at EC80 concentration after 6 days by qRT-PCR analysis. The class given is functional, cell-based. The essentials:
as §2

Assay [13] deals with HEY. The assay is described as follows: Antiproliferative activity against human HEY cells after 3 to 7 days by SRB assay. The format is functional, cell-based. In outline:
as §1

Assay [14] concerns BT-549. The assay is described as follows: Induction of cell death in human BT549 cells at EC80 concentration after 3 to 6 days by DAPI staining based flow cytometry. The class given is functional. The essentials:
as §3

Assay [15] deals with HEY. The assay is described as follows: Induction of senescence in human HEY cells at EC80 concentration after 3 to 6 days by DAPI staining based flow cytometry. The class given is functional. In outline: as §3
The subject of assay [16] is MDA-MB-468. The assay is described as follows: Antiproliferative activity against human MDA-MB-468 cells after 3 to 7 days by SRB assay. The format is functional, cell-based. The essentials: as §1
Assay [17] has as its system Hs-578T. The assay is described as follows: Induction of cell death in human Hs578T cells at EC80 concentration after 3 to 6 days by DAPI staining based flow cytometry. The format is functional. In outline:
as §3

The subject of a further assay is A549. The assay is described as follows: Antiproliferative activity against human A549 cells after 3 to 7 days by SRB assay. The format is functional, cell-based. In outline: as §1
The subject of assay [18] is Hs-578T. The assay is described as follows: Induction of senescence in human Hs578T cells assessed as increase in IL-6 mRNA expression level at 100 nM after 10 days by qRT-PCR analysis. The class given is functional, cell-based. In outline:
(§4)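 HS578T exposed to 100 nM doxorubicin for 10 days, then sorted for SSC+ DAPI− cells. Sorted and unsorted populations assayed by qRT-PCR for SASP transcripts. Expression was normalised to cyclophilin B, and groups compared by unpaired t test.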

Assay [19] concerns Hs-578T. The assay is described as follows: Induction of mitotic catastrophe in human Hs578T cells assessed as increase in cell population with high forward scatter at 100 nM after 10 days by DAPI staining based flow cytometry. The format is functional. The essentials: (§5)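 HS578T treated with 100 nM doxorubicin for 10 days, then stained with DAPI for live-cell flow cytometry. Forward scatter (volume) and side scatter (granularity) recorded. Dead cells were DAPI+; senescent cells were high FSC and SSC with low DAPI uptake; mitotic catastrophe was FSC increase only.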

In assay [20] the test system is Hs-578T. The assay is described as follows: Induction of senescence in human Hs578T cells assessed as increase in CXCL1 mRNA expression level at 100 nM after 10 days by qRT-PCR analysis. The class given is functional, cell-based. The essentials:
as §4

The subject of assay [21] is Hs-578T. The assay is described as follows: Induction of senescence in human Hs578T cells assessed as increase in IL-8 mRNA expression level at 100 nM after 10 days by qRT-PCR analysis. The class given is functional, cell-based. In outline: as §4
For assay [22], the system named is Hs-578T. The assay is described as follows: Induction of senescence in human Hs578T cells assessed as increase in dead cells at 100 nM after 10 days by DAPI staining based flow cytometry. The format is functional, cell-based. In outline:
as §5

Assay [23] deals with Hs-578T. The assay is described as follows: Induction of senescence in human Hs578T cells assessed as increase in cell population with high side scatter at 100 nM after 10 days by DAPI staining based flow cytometry. The class given is functional. In outline:
as §5

For assay [24], the system named is Hs-578T. The assay is described as follows: Induction of senescence in human Hs578T cells assessed as increase in cell population with high forward scatter at 100 nM after 10 days by DAPI staining based flow cytometry. The format is functional. In outline: as §5

Consider `C=C/C=C\[C@H](C)[C@H](OC(=O)NCCCNC(=O)c1ccc(N=[N+]=[N-])cc1)[C@@H](C)[C@H](O)[C@@H](C)C/C(C)=C\[C@H](C)[C@@H](O)[C@@H](C)/C=C\[C@@H](O)C[C@@H]1OC(=O)[C@H](C)[C@@H](O)[C@H]1C`, for which the outcome in the assay with Hs-578T [1], in the assay with MDA-MB-468 [2], with HEY [4], in the assay on MDA-MB-468 [5], in the assay on BT-549 [6] and in the assay on BT-20 was Active. Further, the outcome in the assay with MDA-MB-157, in the assay with HCC1143, in the assay with HEY [8], in the assay with MDA-MB-468 [9], in the assay with HEY [10] and with MCF7 was Active. Further, the result with MDA-MB-468 [12], in the assay with HEY [13], in the assay on BT-549 [14], with MDA-MB-468 [16] and in the assay on A549 was Active. Further, the Activity in the assay with BT-549 [3] was under 10%; in the assay with MDA-MB-468 [7], under 10%; in the assay listed under Bos taurus it was 64.2%; with Hs-578T [11], 15 - 18%; in the assay on HEY [15], 10 - 15%. Moreover, in the assay on Hs-578T [17], the result was inactive.
Take `COc1cccc2c1C(=O)c1c(O)c3c(c(O)c1C2=O)C[C@@](O)(C(=O)CO)C[C@@H]3O[C@H]1C[C@H](N)[C@H](O)[C@H](C)O1`: the result with Hs-578T [18], in the assay with Hs-578T [19], in the assay on Hs-578T [20], in the assay on Hs-578T [21], with Hs-578T [22] and with Hs-578T [23] was Active. Moreover, the outcome in the assay with Hs-578T [24] was Active.
Regarding `C=C/C=C\[C@H](C)[C@H](OC(=O)NCCCNC(=O)c1ccc(C2(C(F)(F)F)N=N2)cc1)[C@@H](C)[C@H](O)[C@@H](C)C/C(C)=C\[C@H](C)[C@@H](O)[C@@H](C)/C=C\[C@@H](O)C[C@@H]1OC(=O)[C@H](C)[C@@H](O)[C@H]1C`, the outcome in the assay with Hs-578T [1], in the assay with MDA-MB-468 [2], with HEY [4], in the assay with MDA-MB-468 [5], in the assay with BT-549 [6] and with BT-20 was Active. Besides, the result in the assay on MDA-MB-157, in the assay with HCC1143, in the assay with HEY [8], in the assay on MDA-MB-468 [9], with HEY [10] and with MCF7 was Active. The outcome with MDA-MB-468 [12], in the assay on HEY [13], with BT-549 [14], in the assay on MDA-MB-468 [16] and in the assay with A549 was Active. Besides, the Activity with BT-549 [3] is under 10%; in the assay on MDA-MB-468 [7], under 10%; in the assay listed under Bos taurus, 56.1%; with Hs-578T [11], 15 - 18%; in the assay with HEY [15], 10 - 15%. Moreover, the result in the assay with Hs-578T [17] was inactive.
Consider `C=C/C=C\[C@H](C)[C@H](OC(=O)NCCCNC(=O)c1cccc(N=[N+]=[N-])c1)[C@@H](C)[C@H](O)[C@@H](C)C/C(C)=C\[C@H](C)[C@@H](O)[C@@H](C)/C=C\[C@@H](O)C[C@@H]1OC(=O)[C@H](C)[C@@H](O)[C@H]1C`, for which the result in the assay with Hs-578T [1], with MDA-MB-468 [2], in the assay on HEY [4], with MDA-MB-468 [5], in the assay with BT-549 [6] and in the assay with BT-20 was Active. Besides, the result in the assay with MDA-MB-157, in the assay with HCC1143, with HEY [8], in the assay on MDA-MB-468 [9], in the assay with HEY [10] and with MCF7 was Active. The outcome in the assay with MDA-MB-468 [12], in the assay with HEY [13], in the assay on BT-549 [14], in the assay with MDA-MB-468 [16] and in the assay on A549 was Active. The Activity with BT-549 [3] is under 10%; in the assay on MDA-MB-468 [7], under 10%; in the assay listed under Bos taurus, 60%; in the assay on Hs-578T [11] it was 15 - 18%; with HEY [15], 10 - 15%. Further, the result with Hs-578T [17] was inactive.

Values taken from ChEMBL document CHEMBL4251683, “Improved Dose-Response Relationship of (+)-Discodermolide-Taxol Hybrid Congeners” (2018).
